{"data": "Assay results gathered from unrelated publications", "target": "Serine/threonine-protein kinase PAK 4 (PAK4, Homo sapiens, UniProt O96013)", "note": "Lines come from different studies, so protocols differ."}
{"SMILES": "N[C@H]1CCN(c2nccc(-c3cnn4ncccc34)n2)C1", "assay": "binding", "conditions": "1 µM", "remaining binding": "88%"}
{"SMILES": "COc1cnc(Nc2cccc(S(N)(=O)=O)c2)nc1N1CCN(c2ccccc2)CC1", "assay": "binding, competition with immobilised ligand", "conditions": "1 µM", "remaining binding": "95%"}
{"SMILES": "CN(C)c1nccc(-c2cnn3ncccc23)n1", "assay": "binding", "conditions": "1 µM", "remaining binding": "100%"}
{"SMILES": "Cc1nc(N2CC[C@@H](O)C2)ncc1-c1cc(C(F)(F)F)cc2[nH]ncc12", "assay": "cell-free assay, competition with immobilised ligand", "conditions": "1 µM", "remaining binding": "100%"}
{"SMILES": "CC(C)(C)c1ccc(-c2nc(CBr)nn2-c2cccc(O)c2)cc1", "assay": "cell-free assay, competition with immobilised ligand", "conditions": "10 µM", "remaining binding": "87%"}
{"SMILES": "O=C(O)c1cc(-c2ccc(C3CCNCC3)cc2)c2ccc(-c3ccc(C(F)(F)F)cc3)cc2c1", "assay": "cell-free assay, competition with immobilised ligand", "conditions": "1 µM", "remaining binding": "100%"}
{"SMILES": "F[C@@H]1CCN(c2nccc(-c3cnn4ncccc34)n2)C1", "assay": "binding", "conditions": "1 µM", "remaining binding": "100%"}
{"SMILES": "O=C(c1ccc(Nc2ncc(Cl)c(-c3cc4ccccc4s3)n2)cc1)N1CCC(N2CCCC2)CC1", "assay": "binding, competition with immobilised ligand", "conditions": "1 µM", "remaining binding": "77%"}
{"SMILES": "CN(C)c1ncc(F)c(-c2cnn3ncccc23)n1", "assay": "binding", "conditions": "1 µM", "remaining binding": "80%"}
{"SMILES": "C[C@@H]1CN(c2ccc3ncc(-c4ccc5[nH]nc(C6CC6)c5c4)n3n2)C[C@H](C)O1", "assay": "binding, competition with immobilised ligand", "conditions": "0.5 µM", "remaining binding": "83%"}
{"SMILES": "O=C(NCc1ncc(C(F)(F)F)cc1Cl)c1ccc2c(c1)C1(CCS(=O)(=O)CC1)[C@H](C1CC1)N2S(=O)(=O)c1ccc(F)cc1", "assay": "cell-free assay, competition with immobilised ligand", "conditions": "1 µM", "remaining binding": "100%"}
{"SMILES": "N#Cc1ccccc1CSc1nnc2c(n1)[nH]c1ccccc12", "assay": "binding, competition with immobilised ligand", "conditions": "10 µM", "remaining binding": "87%"}
{"SMILES": "CN(C)c1nccc(-c2cnc3ncccn23)n1", "assay": "binding", "conditions": "1 µM", "remaining binding": "88%"}
{"SMILES": "O=C(c1ccc(Nc2ncc(Cl)c(-c3ccc(Cl)s3)n2)cc1)N1CCC(N2CCCC2)CC1", "assay": "binding, competition with immobilised ligand", "conditions": "1 µM", "remaining binding": "53%"}
{"SMILES": "CN1CCN(c2cnc3c(C4CCN(C(=O)c5ccc(OC(F)(F)F)cc5N)CC4)ncnc3c2)CC1", "assay": "cell-free assay, competition with immobilised ligand", "conditions": "1 µM", "remaining binding": "91%"}
{"SMILES": "COc1cnc(Nc2cccc(S(N)(=O)=O)c2)nc1N1CCN(c2ccccc2)C(=O)C1", "assay": "binding, competition with immobilised ligand", "conditions": "1 µM", "remaining binding": "100%"}
{"SMILES": "Cn1cc(Cl)c2c(Oc3c(F)cc(Nc4cc(Cl)nc(N)n4)cc3F)ccnc21", "assay": "cell-free assay, competition with immobilised ligand", "conditions": "0.1 µM", "remaining binding": "100%"}
{"SMILES": "O=C(c1ccc(Nc2nccc(-c3cc4ccccc4s3)n2)cc1)N1CCC(N2CCCC2)CC1", "assay": "binding, competition with immobilised ligand", "conditions": "1 µM", "remaining binding": "81%"}
{"SMILES": "CCC(=O)N[C@@H]1CC[C@H](C(=O)N(C)c2ccc(-c3nc4ccccc4o3)cc2)C1", "assay": "cell-free assay, competition with immobilised ligand", "conditions": "1 µM", "remaining binding": "100%"}
{"SMILES": "O=C(Nc1c[nH]nc1C(=O)NC1CCNCC1)c1cc(F)cc(F)c1", "assay": "binding, competition with immobilised ligand", "conditions": "1 µM", "remaining binding": "100%"}
{"SMILES": "FC(F)(F)Oc1cccc(-c2cnc3ccc(-c4ccncc4)nn23)c1", "assay": "cell-free assay, competition with immobilised ligand", "conditions": "5 µM", "remaining binding": "47%"}
{"SMILES": "O=C(NS(=O)(=O)c1ccc(NCC2CCOCC2)c([N+](=O)[O-])c1)c1ccc(N2CCN(Cc3ccc(C(F)(F)F)cc3-c3ccc(Cl)cc3)CC2)cc1Oc1cnc2[nH]ccc2c1", "assay": "cell-free assay, competition with immobilised ligand", "conditions": "1 µM", "remaining binding": "93%"}
{"SMILES": "c1cnn2ncc(-c3ccnc(N4CCC45COC5)n3)c2c1", "assay": "binding", "conditions": "1 µM", "remaining binding": "96%"}
{"SMILES": "O=C(NC[C@@H]1[C@H]2CN(C(=O)OCc3cc(C(F)(F)F)cc(C(F)(F)F)c3)C[C@@H]12)c1ccc2[nH]nnc2c1", "assay": "cell-free assay, competition with immobilised ligand", "conditions": "1 µM", "remaining binding": "100%"}
{"SMILES": "C[C@H]1CCN(c2nccc(-c3cnn4ncccc34)n2)C1", "assay": "binding", "conditions": "1 µM", "remaining binding": "95%"}
